High-throughput results as filed in PubChem.
This is a sample that favours compounds with a hit; in the whole collection about 2.7% have one here.
TCR-CD3 inh: inhibitors of human TCR-CD3 interaction | TAMRA-labeled TCR probe fluorescence, biochemical | inhibition, % at 9.4 µM | actives 0.37% (n = 360,000); in the data active means inhibition above about 19%;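 further: recombinant mutant TCR 2C K166C tagged with TAMRA read by polarization; 0% = receptor in buffer alone and 100% = receptor with positive control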
PRMT1 FP inh: inhibitors of human PRMT1; AID 652257; Q99873; inhibition, % at 2.79 µM; actives 1.3% (n = 370,000); recombinant PRMT1, activity-based probe fluorescence polarization;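 active means inhibition above about 21% made by adding two undisclosed values, limit read from the data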
SIAE inh: inhibitors of human sialic acid acetylesterase SIAE | Q9HAT2 | SIAE FP-Rh probe binding, fluorescence polarization | inhibition, % at 9.66 µM | actives 0.69% (n = 370,000);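 active means inhibition above a cutoff: mean of compounds within the control limits plus 3 SD of those, cut at about 17% in these data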;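 further: 0% = plate median of compound wells and 100% = probe without SIAE protein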
HTRA1 inhibitor: HTRA1 (human) protease inhibition; Q92743; recombinant HTRA1, FP-rhodamine activity-based probe, fluorescence polarization; inhibition, % at 5.96 µM; actives 0.5% (n = 340,000); in the data active means inhibition above about 36%;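 further: 0% = enzyme with DMSO and 100% = wells lacking enzyme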
mABHD4 FP: inhibitors of mouse ABHD4; inhibition, % at 8.92 µM; AID 720543; actives 0.54% (n = 370,000); purified mABHD4, FP-Rh probe fluorescence polarization; Q8VD66;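 active means inhibition exceeding the mean over every tested compound plus 3 SD, cut at about 30% in these data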;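 further: 0% = plate median of compound wells and 100% = S159A mutant with DMSO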
Target sequence (Q8VD66 whole entry, looked up): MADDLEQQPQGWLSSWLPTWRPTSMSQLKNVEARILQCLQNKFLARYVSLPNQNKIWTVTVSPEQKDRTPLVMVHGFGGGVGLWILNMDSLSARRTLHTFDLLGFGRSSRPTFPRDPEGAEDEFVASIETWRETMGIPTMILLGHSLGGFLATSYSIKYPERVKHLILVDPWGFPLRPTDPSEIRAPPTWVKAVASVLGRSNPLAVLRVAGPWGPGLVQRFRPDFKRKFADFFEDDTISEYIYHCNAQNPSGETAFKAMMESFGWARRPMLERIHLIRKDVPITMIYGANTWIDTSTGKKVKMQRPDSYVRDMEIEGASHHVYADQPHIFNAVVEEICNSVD
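Assay system: wild-type mouse ABHD4 protein; compound: single nominal dose of 8.92 µM, 0.89% DMSO final; schedule: 45 min + 60 min at 25 °C; measured by: FP readout, ex 525 nm / em 598 nm; evaluation: % inhibition of FP-Rh probe binding versus controls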
PRMT1 confirm: PRMT1 (human) inhibition, FP confirmation; shares compounds with PRMT1 FP inh; recombinant His-PRMT1, activity-based probe fluorescence polarization; inhibition, % at 2.79 µM; actives 42% (n = 3,300); AID 687036;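 active means mean inhibition across replicates above the hit cutoff derived for the earlier primary screen, cut at about 22% in these data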
ABHD4 confirm: ABHD4 (mouse) inhibition, FP confirmation. shares compounds with mABHD4 FP. purified mABHD4, FP-Rh probe fluorescence polarization. inhibition, % at 8.92 µM. actives 55% (n = 1,800). AID 720658;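 active means mean inhibition across replicates above the hit cutoff set in the primary screen, cut at about 30% in these data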;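 further: 0% = wild-type ABHD4 with DMSO and 100% = catalytically dead S159A mutant with DMSO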
SIAE inh conf: confirmation of human SIAE inhibitors | shares compounds with SIAE inh | SIAE FP-Rh activity-based probe, fluorescence polarization | inhibition, % at 9.66 µM | actives 13% (n = 2,300) | AID 1117263;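 active means mean inhibition of the replicates above the hit cutoff set in the primary screen, cut at about 17% in these data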;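 further: 0% = SIAE with DMSO and probe and 100% = probe without SIAE; inhibitors lower polarization as more probe stays unbound to SIAE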
* marks the source's active call; other numbers are inactive results; · = no result shown; + = active, no number.

SMILES	TCR-CD3 inh	PRMT1 FP inh	SIAE inh	HTRA1 inhibitor	mABHD4 FP	PRMT1 confirm	SIAE inh conf	others
CCCCN=C(N)NC(=O)c1ccccc1	·	-2	7	·	0	·	·
C/C(=N/Nc1ccnc2cc(Cl)ccc12)c1ccc(N)cc1	-1	3	23*	12	30*	·	13	ABHD4 confirm=33*
CCOC(=O)C1=C(O)/C(=C\c2ccc(CNS(=O)(=O)c3ccc(Br)cc3)o2)N=C1C	0	34*	18*	18	23	15	5
COc1ccc(/C=N/NC(=O)c2cc3c(OC)ccc(OC)c3[nH]2)cc1O	-3	-1	24*	17	33*	·	11	ABHD4 confirm=47*
COc1cc(/C=N/Nc2nc3ccccc3[nH]2)cc(OC)c1O	-4	5	18*	12	38*	·	16	ABHD4 confirm=26
O=C1NN(c2cccc(Br)c2)C(=O)/C1=C\c1ccc(O)cc1	3	20	19*	-1	37*	·	4	ABHD4 confirm=41*
O=C(CSc1ccc(-c2ccco2)nn1)Nc1ccc(F)cc1F	-2	34*	19*	4	22	3	2
O=S(=O)(c1ccc(-c2csc(=Nc3ccccc3)n2CCCN2CCOCC2)cc1)N1CCOCC1	-5	-1	-4	4	-13	·	·
Cc1cc(C(=O)Nc2ccc(Nc3ccccc3)cc2)ccc1[N+](=O)[O-]	7	28*	19*	12	12	6	19*
O=C(CN1C(=O)c2ccccc2S1(=O)=O)c1ccc(O)c(O)c1	0	4	8	28	28	·	·
Cc1cc(N/N=C/c2ccccc2)nc(NCc2ccccc2)n1	3	4	0	-6	12	·	·
O=C1C(CSCc2ccccc2)NC(=S)N1c1ccccc1 (stereo not given)	-2	27*	100*	·	-2	68*	-83
Cc1ccc(CNC2CCCCC2)s1	-1	0	2	1	8	·	·
Cc1cc(-c2ccc3c(c2)COc2c4ccccc4nn2-3)on1	5	8	-3	-1	31*	·	·	ABHD4 confirm=-2
CN(C)CCCN(C(=O)c1ccc(S(=O)(=O)N2CCc3ccccc3C2)cc1)c1nc2ccc(F)cc2s1	2	4	5	-14	18	·	·
NS(=O)(=O)c1ccc(NC(=S)NC(=O)/C=C/c2ccco2)cc1	2	56*	19*	2	29	20	-10
O=[N+]([O-])c1ccc(OC2OCC(O)C(O)C2O)cc1 (stereo not given)	-3	2	-5	·	1	·	·
CCC(C)(C)n1nnnc1C(c1cc2ccc(OC)cc2[nH]c1=O)N1CCCCC1 (stereo not given)	-2	1	6	-4	-2	·	·
Cc1cc[n+](-c2[nH]c(=O)sc2/C=N/NC([S-])=Nc2ccccc2)cc1C	12	56*	19*	22	31*	26*	3	ABHD4 confirm=28
CCCN(CC(=O)Nc1ccccc1C)C(=O)c1ccc(OCc2c(C)noc2C)cc1	4	-5	8	-6	2	·	·
COc1ccc(OC)c2c1C(=O)CC2C (stereo not given)	5	-3	-7	12	-3	·	·
O=C(NNc1ccnc2cc(Cl)ccc12)C1CCCCC1	-3	4	-2	7	-1	·	·
COc1ccccc1-c1cn(CC[C@H]2CC[C@@H](NS(=O)(=O)c3ccccc3C)[C@@H](CO)O2)nn1	-5	2	-2	·	8	·	·
COC(=O)C1=C(O)/C(=C\c2ccc(CNS(=O)(=O)c3ccc(Cl)cc3)o2)N=C1C	14	56*	22*	34	29	15	-5
CC1=Nc2nc(N3CCCCC3)c(C#N)c3c4c(nc(c23)N1)N(c1ccc(C(C)C)cc1)C(=O)C4	5	7	6	2	44*	·	·	ABHD4 confirm=42*
O=C(OCc1ccccc1)N1Cc2ccnnc2CC1c1ccccc1Br (stereo not given)	1	0	9	·	2	·	·
C[C@@H]1C[C@H]2[C@@H](Cc3ccccc3)C(=O)N3[C@H](c4ccccc4)[C@H](C)C[C@H]3[C@@H](Cc3ccccc3)C(=O)N2[C@@H]1c1ccccc1	·	-3	9	·	50*	·	·	ABHD4 confirm=39*
